Measured values: ChEMBL document CHEMBL4052593, “Pharmacokinetic Analysis and in Vivo Antitumor Efficacy of Taccalonolides AF and AJ” (J Nat Prod, 2017)
Activity calls are given as the source filed them. No cut-off for these calls is given here.

Key:
[1] = tested on: MDA-MB-435; test: Antiproliferative activity against human MDA-MB-435 cells assessed as cell growth inhibition in presence of 10% FBS by sulforhodamine B assay; format: functional
Procedure, shortened: (§1)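 MDA-MB-435 cells, normally kept in IMEM with 10% FBS and gentamicin, were exposed to concentration-response series in medium holding 0.1%, 1% or 10% serum. Growth was measured by sulforhodamine B staining. Cell density at the time of drug addition marked the line between antiproliferative and cytotoxic effect. GI50 was taken from the curves. Three independent experiments were run, each concentration in triplicate, reported as mean ± SEM.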

[2] = tested on: MDA-MB-435; test: Antiproliferative activity against human MDA-MB-435 cells assessed as cell growth inhibition in presence of 0.1% FBS by sulforhodamine B assay; format: functional; procedure, shortened: as §1
[3] = tested on: HeLa; test: Antiproliferative activity against human HeLa cells after 48 hrs by SRB assay; format: functional, cell-based
[4] = tested on: Plasma; test: Drug uptake in athymic nude mouse plasma at 300 ug, iv after 2 hrs by LC-MS analysis; format: ADME, organism-based; conditions: in vivo
Procedure, shortened: (§2)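 Female athymic nude mice, 6–7 weeks old, got a 300 µg IV tail-vein bolus. Plasma was taken from 3–5 mice per time point (pre-dose, end of infusion, 0.25, 0.5, 1, 2 h), ethyl acetate-extracted and quantified by LC-MS against weighted (1/X2) calibration curves. Noncompartmental analysis: Cmax by inspection, t1/2 from the last two log points, AUC by linear trapezoid extrapolated to infinity, CL = dose/AUC.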

[5] = tested on: Mus musculus; test: AUC in athymic nude mouse at 300 ug, iv after 2 hrs by LC-MS analysis; format: ADME, organism-based; set-up: dose 300 ug, time < 2 hr, route intravenous; conditions: in vivo; procedure, shortened: as §2
[6] = tested on: SCC-4; test: Antitumor activity against human SCC4 cells xenografted in athymic nude mouse assessed as tumor growth inhibition at 40 to 80 ug administered intratumorally on day 0 and day 3 measured on day 17 post dose; format: functional, cell-based
Procedure, shortened: (§3)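 Female athymic nude mice, 6–7 weeks old, received 1 × 10^6 SCC-4 cells subcutaneously in the rear flank. Treatment began when tumors averaged 200 mm3. Under isoflurane, tumors were injected directly on days 0 and 3 with drug in 100 µL PBS with final 8% ethanol, or with vehicle only; the total dose was split between the two days. Calipers were read every 2–4 days and volume taken as width × length × height. Body weight and toxicity were monitored. Groups were compared over 17 days by two-way ANOVA with Tukey post-hoc; time for tumors to reach 1,500 mm3 was also tracked.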

[7] = tested on: MDA-MB-435; test: Ratio of GI50 for human MDA-MB-435 cells in presence of 10% FBS to GI50 for human MDA-MB-435 cells in presence of 0.1% FBS; format: functional
Procedure, shortened: (§4)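 MDA-MB-435 human melanoma cells were kept in IMEM with 10% FBS. They were tested across a concentration range in 0.1, 1 or 10% serum using sulforhodamine B, with cell density at drug addition as the cytotoxicity baseline. GI50 in 1% or 10% serum was divided by GI50 in 0.1% serum. Three independent experiments, each concentration in triplicate.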

[8] = tested on: Mus musculus; test: Elimination half life in athymic nude mouse at 300 ug, iv after 2 hrs by LC-MS analysis; format: ADME, organism-based; conditions: in vivo; procedure, shortened: as §2
[9] = tested on: Liver; test: Intrinsic clearance in human liver microsomes in presence of NADPH by LC-MS/MS analysis; format: ADME, microsome
[10] = tested on: Mus musculus; test: Clearance in athymic nude mouse at 300 ug, iv after 2 hrs by LC-MS analysis; format: ADME, organism-based; conditions: in vivo; procedure, shortened: as §2
[11] = tested on: Mus musculus; test: Toxicity against athymic nude mouse xenografted with human SCC4 cells assessed as weight loss at 40 ug administered intratumorally on day 0 and day 3 measured up to day 17 post dose; conditions: in vivo, other
Procedure, shortened: (§5)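 SCC-4 cells (1 × 10^6) were implanted subcutaneously in the rear flank of 6–7 week old female athymic nude mice. At an average tumor volume of 200 mm3, mice were grouped. Tumors were injected on days 0 and 3 with drug in 100 µL PBS containing 8% ethanol, or vehicle, under isoflurane. Mice were monitored for weight loss and toxicity; tumors were measured with calipers every 2–4 days.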

[12] = tested on: MDA-MB-435; test: Ratio of GI50 for human MDA-MB-435 cells in presence of 1% FBS to GI50 for human MDA-MB-435 cells in presence of 0.1% FBS; format: functional; procedure, shortened: as §4
[13] = tested on: SCC-4; test: Antitumor activity against human SCC4 cells xenografted in athymic nude mouse assessed as tumor growth inhibition at 20 ug administered intratumorally on day 0 and day 3 measured every 2 to 4 days up to 2 weeks; format: functional, cell-based; procedure, shortened: as §3
[14] = tested on: Liver; test: Half life in human liver microsomes in presence of NADPH by LC-MS/MS analysis; format: ADME, microsome
[15] = tested on: MDA-MB-435; test: Antiproliferative activity against human MDA-MB-435 cells assessed as cell growth inhibition in presence of 1% FBS by sulforhodamine B assay; format: functional; procedure, shortened: as §1
[16] = tested on: Mus musculus; test: Cmax in athymic nude mouse at 300 ug, iv after 2 hrs by LC-MS analysis; format: ADME, organism-based; set-up: dose 300 ug, route intravenous; conditions: in vivo; procedure, shortened: as §2
[17] = tested on: Liver; test: Intrinsic clearance in human liver microsomes in absence of NADPH by LC-MS/MS analysis; format: ADME, microsome
[18] = tested on: SCC-4; test: Antitumor activity against human SCC4 cells xenografted in athymic nude mouse assessed as tumor growth inhibition administered intratumorally on day 0 and day 3 measured up to day 17 post dose; format: functional, cell-based; procedure, shortened: as §3
[19] = tested on: SCC-4; test: Antitumor activity against human SCC4 cells xenografted in athymic nude mouse assessed as tumor burden at 80 ug administered intratumorally on day 0 and day 3 measured on day 10 post dose; format: functional; procedure, shortened: as §3
[20] = tested on: SCC-4; test: Antitumor activity against human SCC4 cells xenografted in athymic nude mouse assessed as tumor growth inhibition at 40 to 80 ug administered intratumorally on day 0 and day 3 measured on day 14 post dose; format: functional, cell-based; procedure, shortened: as §3
[21] = tested on: Liver; test: Half life in human liver microsomes in absence of NADPH by LC-MS/MS analysis; format: ADME, microsome
[22] = tested on: MDA-MB-435; test: Antiproliferative activity against human MDA-MB-435 cells assessed as cell growth inhibition at 1 nM in presence of 10% FBS by sulforhodamine B assay relative to control; conditions: MDA-MB-435, read-out: GI
[23] = tested on: MDA-MB-435; test: Antiproliferative activity against human MDA-MB-435 cells assessed as cell growth inhibition at 1 nM in presence of 1% FBS by sulforhodamine B assay relative to control; conditions: MDA-MB-435, read-out: GI
[24] = tested on: MDA-MB-435; test: Antiproliferative activity against human MDA-MB-435 cells assessed as cell growth inhibition at 1 nM in presence of 0.1% FBS by sulforhodamine B assay relative to control; conditions: MDA-MB-435, read-out: GI
[25] = tested on: SCC-4; test: Antitumor activity against human SCC4 cells xenografted in athymic nude mouse assessed as tumor growth inhibition at 40 ug administered intratumorally on day 0 and day 3 measured up to 2 weeks; format: functional, cell-based; procedure, shortened: as §3
[26] = tested on: Mus musculus; test: Toxicity in athymic nude mouse xenografted with human SCC4 cells assessed as weight loss at 40 ug administered intratumorally on day 0 and day 3 measured up to 2 weeks; conditions: in vivo, other, 336 h; procedure, shortened: as §5
[27] = tested on: SCC-4; test: Antitumor activity against human SCC4 cells xenografted in athymic nude mouse assessed as reduction in tumor burden at 80 ug administered intratumorally on day 0 and day 3 measured on day 51 post dose; format: functional, cell-based; procedure, shortened: as §3

Compound | GI50 [1] [nM] | GI50 [2] [nM] | IC50 [3] [nM] | AUC [5] [µg·h/mL] | RatioGI50 [7] | beta t1/2 [8] [h] | CLH [9] [µL/min/mg] | CL [10] [mL/h] | RatioGI50 [12] | t1/2 [14] [h] | GI50 [15] [nM] | Cmax [16] [µg/mL] | Activity [19] [mm3] | t1/2 [21] [h] | also measured
CC(=O)O[C@H]1[C@H]2[C@H]([C@@H]3[C@@H](O)[C@@H]4[C@H]([C@H](C)[C@H]5O[C@]56OC(=O)[C@@](C)(O)[C@]46C)[C@@]3(C)[C@H]1OC(C)=O)[C@@H](O)C(=O)[C@H]1C[C@@H]3O[C@@H]3[C@H](OC(C)=O)[C@]21C | 9 | 6 | 4 | 3.5 | 1.5 | 0.135 | 15 | 85 | 1.2 | 0.783 | 7 | 19 | <1500 | > 4 | Drug uptake [4]: Not Active; TGI [6]: Active; Activity [11]: Non-Toxic; TGI [13]: inactive; CLH [17]: 300 µL/min/mg; TGI [18]: Dose-dependent effect; TGI [20]: Active
CC(=O)O[C@H]1C(=O)[C@@]2(C)[C@H]([C@H](OC(=O)c3ccccc3)[C@]3(O)C[C@H](OC(=O)[C@H](O)[C@@H](NC(=O)c4ccccc4)c4ccccc4)C(C)=C1C3(C)C)[C@]1(OC(C)=O)CO[C@@H]1C[C@@H]2O [PACLITAXEL] | 3.4 | 1 |  |  |  |  |  |  |  |  | 1.9 |  |  |  | inhibition of growth at 0.001 µM [22]: 9%; inhibition of growth at 0.001 µM [23]: 27%; inhibition of growth at 0.001 µM [24]: 54%
CC(=O)CC(c1ccccc1)c1c(O)c2ccccc2oc1=O (stereo not given) [WARFARIN] |  |  |  |  |  |  | 0 |  |  |  |  |  |  |  | 
CC(=O)O[C@@H]1[C@H]2[C@H]3[C@H]([C@H](OC(C)=O)[C@H](OC(C)=O)[C@]2(C)[C@H]2[C@H](C)[C@H]4O[C@]45OC(=O)[C@@](C)(O)[C@]5(C)[C@H]12)[C@]1(C)[C@H](C[C@@H]2O[C@@H]2[C@@H]1OC(C)=O)C(=O)[C@@H]3O | 47 | 25 | 24 | 1.3 | 1.9 | 0.733 | 8.3 | 240 | 1.2 | 1.38 | 30 | 8.6 | <1500 | > 4 | TGI [25]: Active; Activity [26]: Non-Toxic; Activity [27]: Active
